Screening results as filed in PubChem.
The entries come from a sample that favours hits as a whole.
H69AR inhibit – growth inhibitors of human H69AR lung tumor cells; H69AR lung tumor viability, ATP luminescence, 72 h; active compounds read low; viability, % at 10 µM; 6% of 85,000 active; AID 598;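 active means viability at or below 40%; inactive means viability above 40%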;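 further: multidrug resistant small cell line overexpressing MRP-1 efflux transporter; 100% = mean luminescence of untreated control wells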
Lung fibro prol – blocks proliferation of human lung fibroblasts; AID 719; LL 47 human lung fibroblast viability, ATP luminescence; active compounds read low; viability, % at 10 µM; 1.1% of 85,000 active;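 active means viability at or below 50% in the single dose screen; inactive means viability above 50%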;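 further: compound exposure lasted 72 h before the ATP readout; 100% = median luminescence of untreated cell-only wells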
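Assay system: human lung fibroblast line LL 47, low passage. Input: 1,150 fibroblasts seeded per well. Times: overnight cell rest, 72 h compound treatment at 37 °C. Evaluation: % viability of median cell-only signal. Technique: luminescent ATP detection, CellTiter-Glo. Control set: cell-only wells, no compound.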
HCT116 bCat-KO – beta-catenin-lacking colon tumor cell growth suppression; AID 818; viability, % at 10 µM; 1.5% of 140,000 active; HCT116 beta-catenin knockout viability, CellTiter-Glo, 60 h; active compounds read low;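 active means viability at or under a set limit, the compound median less 4 SD, cut at about 6% in these data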;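 further: 0% = Hyamine 1622 control at 20 µM and 100% = untreated cell control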
HUVEC inhibit – inhibitors of human endothelial cell proliferation. HUVEC proliferation, CellTiter-Glo luminescence, 72 h; active compounds read low. viability, % at 10 µM (by protocol). 1.1% of 86,000 active;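 active means viability at or below 30%; inactive means viability above 30%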;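 further: 100% = median luminescence of DMSO-only cell control wells on each plate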
PTEN del growth – growth suppressors of cells with PTEN tumor suppressor deletion. 1.2% of 140,000 active. HCT116 PTEN-null viability, CellTiter-Glo, 60 h; active compounds read low. viability, % at 10 µM;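 active means viability at or below a set limit, 4 SD under the median of all tested compounds, cut at about 3.7% in these data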;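 further: PTEN knockout HCT116 line with beta catenin targeted HCT116 as companion control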
Numbers without * were called inactive; . = no result shown.

SMILES	H69AR inhibit	Lung fibro prol	HCT116 bCat-KO	HUVEC inhibit	PTEN del growth
Cc1ccccc1-c1nnc(-c2ccccc2)o1	92	93	88	100	85
CC(C)(C)c1ccc(C(=O)CCCSC2=C(C#N)C(c3ccco3)C3=C(CCCC3=O)N2)cc1 (stereo not drawn)	49	81	62	68	53
FC(F)(F)c1cc(C(F)(F)F)c2ccc(N3CCN(c4ccc(Cl)cc4)CC3)nc2n1	.	.	74	.	71
CCn1cc(C2=NOC(C(=O)Nc3cc(C)nn3-c3ccccc3)C2)c(C)n1 (stereo not drawn)	86	101	102	99	101
Cc1ccc(S(=O)(=O)/N=C2/C=C(Sc3ncn[nH]3)C(=O)c3ccccc32)cc1	.	.	31	.	67
COc1ccc(-n2cccc2/C=C/[N+](=O)[O-])cc1	.	.	2.2*	.	2.8*
COc1ccc(C(C[N+](=O)[O-])c2c(-c3ccccc3)cc3ccccn23)cc1 (stereo not drawn)	12*	43*	3.3*	61	1.9*
Cn1c(-c2ccc(C=O)s2)nc2c3ccccc3c3ccccc3c21	18*	89	25	60	7
CN(CC(=O)Nc1nc2ccccc2s1)S(=O)(=O)c1ccc(Cl)cc1	36*	88	89	67	94
Cc1cc(C)n(-c2nc(Nc3ccccc3C)nc(-n3nc(C)cc3C)n2)n1	54	23*	88	74	81
COc1ccc(C)cc1NC(=O)CNc1ccc(C(C)=O)cc1	.	.	72	.	60
CCOc1cc(N2CCCC2)ccc1[N+](=O)[O-]	.	.	87	.	94
Cc1cnc(NC(=O)c2cc3c(s2)CCCC3)s1	24*	83	65	76	65
O=C(CSc1ccccc1)Nc1ccc(-c2nc3ccccc3[nH]2)cc1	.	.	80	.	71
COc1cc(NC(=O)c2cccs2)c(C(=O)OCC(=O)NCc2ccccc2)cc1OC	6.7*	88	104	19*	107
CNc1nc(SCc2ccc(C)cc2)nc2c1CCCC2	.	.	85	.	72
O=C(/C=C/c1ccc(F)cc1)c1ccccc1Br	.	.	2.6*	.	2.2*
CCN(CC)CCNc1c2c(c(C#N)c3nc4ccccc4n13)CCCC2	33*	90	8	91	3.6*
Clc1ccc(Cn2ncc3c(NCc4ccco4)ncnc32)c(Cl)c1	26*	.	23	51	18
CCOc1ccc(Cl)cc1S(=O)(=O)N1CCN(c2ccc(C)c(C)c2)CC1	39*	91	67	93	70
Cc1cccc(NC(=O)CSc2ncnc3c2oc2ccccc23)c1	30*	89	89	76	96
O=C(/C=C/c1ccccc1Cl)c1cccnc1	1.2*	76	96	21*	93
Cn1ccnc1SCC(=O)Nc1ccc2nc(SCC(=O)NC3CC3)sc2c1	37*	95	86	92	103
Cc1oc(-c2cccc(Cl)c2)nc1CN1CCCC(C(=O)NCc2ccco2)C1 (stereo not drawn)	60	90	66	76	82
Cc1ccsc1/C=N/n1c(COc2ccccc2)n[nH]c1=S	.	.	99	.	83
SMILES	H69AR inhibit	Lung fibro prol	HCT116 bCat-KO	HUVEC inhibit	PTEN del growth
COC(=O)c1cc(=O)nc2sc(-c3cccs3)nn12	104	99	95	95	108
Cn1nc(CC(=O)N2CCN(c3ccccc3)CC2)c2ccccc2c1=O	92	89	94	93	90
Cc1oc(-c2cccc(Cl)c2)nc1CN1CCC(C(=O)NCc2cccnc2)CC1	91	103	83	97	89
Cc1ccc(C(=O)CC(=O)c2cc(Cl)ccc2O)cc1	5.2*	30*	66	9.4*	64
O=C(CSc1nnnn1-c1ccccc1)Nc1nsc(-c2ccc(Cl)cc2)n1	86	107	94	75	92
O=C(CSc1nnc(-c2cccnc2)n1-c1ccccc1)Nc1ccccc1	85	101	86	97	101
O=C(CSc1nnnn1-c1ccccc1)CC(=O)Nc1ccc(Cl)cc1	17*	83	84	64	82
Cc1oc(C)c2c(=O)ccc3c(c12)OC(N)=C(C#N)C3c1ccccc1 (stereo not drawn)	91	89	83	63	92
COc1cc(CNCCN2CCOCC2)ccc1OCc1ccc(Cl)cc1	.	.	75	.	72
CCc1ccc2c(c1)/C(=C/C(=O)c1cccs1)C(=O)N2	1.7*	6.5*	0.8*	67	0.8*
CC(C)N1CC(O)=C(c2nc3ccccc3c(=O)[nH]2)C1=N	93	99	82	87	79
Cn1c(=O)[nH]c(=O)c2c1nc(Br)n2Cc1ccccc1Cl	27*	97	89	101	78
CCc1c(C(=O)Nc2ccc(OC)cc2)[nH]c(C)c1C(C)=O	26*	92	60	85	65
CCC(=O)OCCNc1cc(SCCC(=O)OC)c2nonc2c1[N+](=O)[O-]	.	.	67	.	67
Fc1ccc(Br)cc1C1C=C(c2cccnc2)Nc2ncnn21 (stereo not drawn)	25*	96	33	66	30
CCO/C=C/C(O)(CNC(=O)c1ccc(C(C)(C)C)cc1)C(F)(F)F (stereo not drawn)	.	.	90	.	83
O=S(=O)(Nc1cccc2cn[nH]c12)c1ccc(F)cc1	107	104	111	103	89
COc1ccc(CC(=O)NCc2cn3ccsc3n2)cc1	1.0*	98	92	102	98
O=C(c1ccco1)N1CCN=C1SCc1ccc(F)cc1	106	107	115	102	108
O=C(/C=C/c1ccccc1Cl)c1ccccc(=O)c1O	.	.	1.3*	.	2.1*
CCOC(=O)N1CCN(S(=O)(=O)c2ccc(C(=O)Nc3nc4ccccc4s3)cc2)CC1	13*	84	68	68	73
O=C(COC(=O)c1ccccc1NCc1ccco1)Nc1ccc2c(c1)OCO2	67	97	90	84	89
COC(=O)C1=C(C)N(c2cc(Cl)cc(Cl)c2)C(=O)C1	3.6*	70	66	81	65
CC(C)c1ccc(NC(=O)COc2ccc(S(=O)(=O)N3CCOCC3)cc2)cc1	.	.	101	.	100
CCOC(=O)c1sc2nc(SCC#N)n(CC3CCCO3)c(=O)c2c1C (stereo not drawn)	87	99	6.0*	133	11
SMILES	H69AR inhibit	Lung fibro prol	HCT116 bCat-KO	HUVEC inhibit	PTEN del growth
CCOC(=O)Cn1c(=O)oc2cc(S(=O)(=O)Nc3ccc(N(CC)CC)cc3C)ccc21	94	6.0*	6	2.4*	21
CCn1c(SCC(=O)Nc2nc(-c3ccc(C)cc3)cs2)nnc1-c1ccccc1	60	99	49	101	51
COc1ccc(C)cc1N1C(=N)/C(=C2/Nc3ccccc3S2)C(c2ccccc2)C1=O (stereo not drawn)	.	.	1.6*	.	1.7*
N#Cc1cc2sc3nnc(-c4ccncc4)n3c2cc1C#N	29*	45*	6	57	13
CC(C)(C)OC(=O)CN1C(=O)C(Sc2n[nH]c(-c3ccccc3)n2)CCc2ccccc21 (stereo not drawn)	.	.	74	.	71
COc1ccc2nc(SCC(=O)N(C)C3CCCCC3)c(C#N)cc2c1	87	96	69	90	58
O=C(NCC(=O)N(Cc1ccccc1)C(C(=O)NC1CCCC1)c1ccncc1)c1ccco1 (stereo not drawn)	80	98	95	98	93
COc1ccccc1CC(=O)Nc1ccc(-c2noc(COc3ccc(Br)cc3)n2)cc1	19*	83	93	86	93
